Measurements taken from ChEMBL document CHEMBL3392981, “Synthesis and pharmacological evaluation of dual acting ligands targeting the adenosine A2A and dopamine D2 receptors for the potential treatment of Parkinson's disease” (J Med Chem, 2015).

Key:
D(2) dopamine receptor [1] = target: T1, D(2) dopamine receptor (Homo sapiens, UniProt P14416); experiment: Agonist activity at human dopamine D2L receptor expressed in CHO cell membranes incubated for 1 hr by [35S]GTPgammaS binding assay; format: functional; details: for pEC50: cho
Adenosine receptor A2a = Adenosine receptor A2a (Homo sapiens, UniProt P29274); experiment: Inhibition of human adenosine A2A receptor expressed in FlpIn-CHO cells assessed as inhibition of NECA-induced cAMP accumulation incubated for 30 mins by fluorescence assay; format: functional, cell-based
D(2) dopamine receptor [2] = target: T1, D(2) dopamine receptor; experiment: Agonist activity at human dopamine D2L receptor expressed in CHO cell membranes incubated for 1 hr by [35S]GTPgammaS binding assay relative to 100 uM quinelorane; format: functional
[3] = Fraction unbound in Wistar Han rat brain at 5 uM incubated for 4 hrs by dialysis and LC-MS/MS method; format: ADME, tissue-based
In short: (§1)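 Blood and brain tissue were taken from Wistar Han rat and tested in vitro. Percent fraction unbound was determined in each matrix (undiluted Fu). The brain:blood partition ratio (Kbb) was derived as an in vitro predictor of CNS penetration. Runs were in triplicate, and values are reported as mean ± SD.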

[4] = Fraction unbound in Wistar Han rat blood at 5 uM incubated for 4 hrs by dialysis and LC-MS/MS method; format: ADME, tissue-based; in short: as §1
[5] = Blood-brain partition ratio in Wistar Han rat at 5 uM incubated for 4 hrs by dialysis and LC-MS/MS method; format: ADME, tissue-based; details: in vitro; in short: as §1

T1 sequence (P14416 whole entry): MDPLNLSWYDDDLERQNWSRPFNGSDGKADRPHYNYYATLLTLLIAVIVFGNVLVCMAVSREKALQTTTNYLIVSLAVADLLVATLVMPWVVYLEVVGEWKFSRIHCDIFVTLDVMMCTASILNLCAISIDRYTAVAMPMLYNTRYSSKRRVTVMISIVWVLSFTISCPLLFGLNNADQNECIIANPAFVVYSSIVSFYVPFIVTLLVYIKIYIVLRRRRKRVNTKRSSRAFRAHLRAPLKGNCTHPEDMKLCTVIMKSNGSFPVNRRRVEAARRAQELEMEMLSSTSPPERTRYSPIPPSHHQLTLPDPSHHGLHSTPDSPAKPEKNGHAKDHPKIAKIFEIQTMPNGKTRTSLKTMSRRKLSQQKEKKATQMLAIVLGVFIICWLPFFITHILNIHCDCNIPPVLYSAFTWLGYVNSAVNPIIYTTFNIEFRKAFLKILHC
Adenosine receptor A2a, sequence (P29274 whole entry): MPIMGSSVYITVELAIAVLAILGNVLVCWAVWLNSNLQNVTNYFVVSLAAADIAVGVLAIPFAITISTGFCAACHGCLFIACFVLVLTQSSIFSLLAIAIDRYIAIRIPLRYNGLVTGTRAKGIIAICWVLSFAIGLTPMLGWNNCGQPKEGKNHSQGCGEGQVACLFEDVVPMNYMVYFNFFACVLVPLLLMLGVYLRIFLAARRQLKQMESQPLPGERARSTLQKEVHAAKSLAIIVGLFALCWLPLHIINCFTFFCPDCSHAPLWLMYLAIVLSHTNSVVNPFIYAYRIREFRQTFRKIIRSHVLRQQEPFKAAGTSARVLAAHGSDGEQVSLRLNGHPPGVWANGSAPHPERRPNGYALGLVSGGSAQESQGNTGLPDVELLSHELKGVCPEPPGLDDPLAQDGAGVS

Row | SMILES | EC50 (D(2) dopamine receptor [1]) | pEC50 (D(2) dopamine receptor [1]) | IC50 (Adenosine receptor A2a; read-out: IC50) | IC50 (Adenosine receptor A2a; read-out: pIC50 (converted)) | Emax (D(2) dopamine receptor [2]) | fraction unbound at 4 h, 5 µM [3] | fraction unbound at 4 h, 5 µM [4] | Kbb [5]
1 | CCCN1CCC[C@@H]2Cc3nc(N)ncc3C[C@H]21 [QUINELORANE] |  | 7.35 |  |  |  |  |  | 
2 | CC(C)(C)OC(=O)N1CCC(Nc2nc(N)n3nc(-c4ccco4)nc3n2)CC1 |  |  | 1740 nM | 1740 nM |  |  |  | 
3 | COC(=O)CCCCCCCCCCCNC(=O)CCCOc1ccc(CCNc2nc(N)n3nc(-c4ccco4)nc3n2)cc1 | > 100000 nM | < 4 | 437 nM | 437 nM |  |  |  | 
4 | O=C1Cc2c(CCN3CCNCC3)cccc2N1 | > 100000 nM | < 4 |  |  |  |  |  | 
5 | CC(C)(C)OC(=O)N1CCN(CCc2cccc3c2CC(=O)N3)CC1 | > 100000 nM | < 4 |  |  |  |  |  | 
6 | CC(C)(C)OC(=O)N1CCCN(CCc2cccc3c2CC(=O)N3)CC1 | > 100000 nM | < 4 |  |  |  |  |  | 
7 | Nc1nc(N2CCCN(CCc3cccc4c3CC(=O)N4)CC2)nc2nc(-c3ccco3)nn12.O=C(O)C(F)(F)F | > 100000 nM | < 4 | 1480 nM | 1480 nM |  |  |  | 
8 | Nc1nc(NC2CCN(CCc3cccc4c3CC(=O)N4)CC2)nc2nc(-c3ccco3)nn12 | > 100000 nM | < 4 | 1510 nM | 1510 nM |  |  |  | 
9 | Nc1nc(NCCc2ccc(Oc3nc(Cl)nc(N4CCOCC4)n3)cc2)nc2nc(-c3ccco3)nn12 | > 100000 nM | < 4 | 135 nM | 135 nM |  |  |  | 
10 | Nc1nc(NCCc2ccc(O)cc2)nc2nc(-c3ccco3)nn12 [ZM-241385] | > 100000 nM | < 4 |  |  |  | 0.0849 | 0.0647 | 0.76
11 | Nc1nc(N2CCN(CCc3cccc4c3CC(=O)N4)CC2)nc2nc(-c3ccco3)nn12 | > 100000 nM | < 4 | 59 nM | 58.9 nM |  | 0.0563 | 0.0605 | 1.07

The remaining lines, values ahead:

Row | EC50 (D(2) dopamine receptor [1]) | pEC50 (D(2) dopamine receptor [1]) | IC50 (Adenosine receptor A2a; read-out: IC50) | IC50 (Adenosine receptor A2a; read-out: pIC50 (converted)) | Emax (D(2) dopamine receptor [2]) | fraction unbound at 4 h, 5 µM [3] | fraction unbound at 4 h, 5 µM [4] | Kbb [5] | SMILES
12 | > 100000 nM | < 4 | 32 nM | 32.4 nM |  |  |  |  | CCCN(CCc1cccc2c1CC(=O)N2)c1nc(N)n2nc(-c3ccco3)nc2n1
13 | 484 nM |  | 35 nM | 35.5 nM | 79% |  |  |  | CCCN(CCCNC(=O)CCCC(=O)Oc1ccc(CCNc2nc(N)n3nc(-c4ccco4)nc3n2)cc1)CCc1cccc2c1CC(=O)N2
14 | 1400 nM |  | 1070 nM | 1070 nM | 38% |  |  |  | CCCN(CCCNC(=O)CCCCCCCCCCCNC(=O)CCCOc1ccc(CCNc2nc(N)n3nc(-c4ccco4)nc3n2)cc1)CCc1cccc2c1CC(=O)N2
15 | > 100000 nM | < 4 |  |  |  |  |  |  | CC(C)(C)OC(=O)NC1CCN(CCc2cccc3c2CC(=O)N3)CC1
16 | > 100000 nM | < 4 |  |  |  |  |  |  | O=C(O)C(F)(F)F.O=C1Cc2c(CCN3CCCNCC3)cccc2N1
17 | 88 nM |  | 912 nM | 912 nM | 89% | 0.153 | 0.198 | 1.29 | CCCN(CCCNc1nc(N)n2nc(-c3ccco3)nc2n1)CCc1cccc2c1CC(=O)N2
18 | > 100000 nM | < 4 |  |  |  |  |  |  | NC1CCN(CCc2cccc3c2CC(=O)N3)CC1
19 | 311 nM |  | 120 nM | 120 nM | 65% | 0.0061 | 0.0222 | 3.64 | CCCN(CCCNc1nc(Oc2ccc(CCNc3nc(N)n4nc(-c5ccco5)nc4n3)cc2)nc(N2CCOCC2)n1)CCc1cccc2c1CC(=O)N2.O=CO
20 | 148 nM |  | 63 nM | 63.1 nM | 88% |  |  |  | CCCN(CCCNC(=O)COc1ccc(CCNc2nc(N)n3nc(-c4ccco4)nc3n2)cc1)CCc1cccc2c1CC(=O)N2
21 | 785 nM |  | 110 nM | 110 nM | 68% |  |  |  | CCCN(CCCNC(=O)CCCNC(=O)CCCOc1ccc(CCNc2nc(N)n3nc(-c4ccco4)nc3n2)cc1)CCc1cccc2c1CC(=O)N2
22 | 389 nM |  | 1120 nM | 1120 nM | 77% |  |  |  | CN(CCCNc1nc(N)n2nc(-c3ccco3)nc2n1)CCc1cccc2c1CC(=O)N2
23 | 501 nM |  | 41 nM | 40.7 nM | 77% |  |  |  | CCCN(CCCNC(=O)CCCCCCCNC(=O)CCCOc1ccc(CCNc2nc(N)n3nc(-c4ccco4)nc3n2)cc1)CCc1cccc2c1CC(=O)N2
24 | 38 nM |  | 1780 nM | 1780 nM | 77% |  |  |  | CCCN(CCCCCCNc1nc(N)n2nc(-c3ccco3)nc2n1)CCc1cccc2c1CC(=O)N2
25 | 114 nM |  | > 100000 nM |  | 66% |  |  |  | CCCN(CCCNC(=O)CCCCCCCCCCCNC(=O)OC(C)(C)C)CCc1cccc2c1CC(=O)N2
26 | 204 nM |  | 18 nM | 18.2 nM | 95% |  |  |  | CCCN(CCCNC(=O)CCCOc1ccc(CCNc2nc(N)n3nc(-c4ccco4)nc3n2)cc1)CCc1cccc2c1CC(=O)N2
